Assay outcomes from PubChem.
In the library only some 4% were active in any assay of this set; here they are far more common.
bCat nuc transl – modulators of beta-catenin nuclear translocation, primary screen, imaging, HeLa cells, immunofluorescence, high-content | AID 1665, 2009 | actives 0.3% (n = 190,000) | nuclear translocation activity, % at 5 µM;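 active means nuclear translocation activity above 50% at 5 µM, with a well cell count of 50 or more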;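 further: per-cell ratio of nuclear to cytoplasmic median beta-catenin stain intensity; plate controls were DMSO negative control for no effect and GSK-3 inhibitor IX positive control for full effect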
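System: Human HeLa cells, endogenous beta-catenin | Compound dosing: 5 µM primary, 0.02–20 µM confirmation | Timing: 24 h compound exposure at 37°C, 5% CO2 | Measured by: Fluorescence imaging of beta-catenin antibody stain plus DAPI | Read-out basis: % activation of per-cell nuclear versus cytoplasmic median beta-catenin signal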
Pf gametocyte – late stage P. falciparum gametocyte viability inhibitors, primary screen, ATP luminescence, HTS; inhibition, % at 10.9 µM; P. falciparum stage V gametocytes, 24 h; AID 743093, 2013; actives 0.065% (n = 150,000);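 active means inhibition above the mean plus 3 SD of compounds within the control limits, set per campaign, cut at about 38% in these data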;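 further: 0% = DMSO wells and 100% = medium only without gametocytes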
MT stabilize HCS – microtubule stabilizers in HeLa cells, primary screen, imaging, high-content imaging; HeLa tubulin immunostaining HCS, 24 h; share of cells brighter than vehicle mean+2SD; % tubulin-high responders, % at 10 µM; actives 0.83% (n = 200,000); AID 2205, 2009;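 active means plate Z-score above 3 for both tubulin-high and condensed-nucleus cell shares, with cell loss under 80%, at 10 µM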;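 further: anti alpha tubulin signal scored within the nucleus-defined area of each cell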
WT yeast gro inh – growth inhibition of WT strain, primary screen, mitochondrial fusion inhibitor project, WT and mutant strains, chemical genetic | mitochondrial fusion phenotypic screen | AID 1362, 2008 | inhibition, % at 10 µM | actives 2.1% (n = 190,000); in the data active means inhibition above about 58%; tested in S. cerevisiae
Cl transport mod – KCC2 cotransporter modulators, thallium flux, primary screen, cell-based, HEK293 KCC2, FluoZin-2 fluorescence, MLSMR; KCC2 cells, thallium flux FluoZin-2 fluorescence; actives 2.2% (n = 190,000); Solute carrier family 12 member 5 (Homo sapiens), Q9H2X9; B-score of Tl+ flux slope (higher = more flux/activation; lower = inhibition) at 10 µM; AID 1456, 2008;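 active means thallium flux slope and its plate-corrected score both differing from the plate sample mean at a set confidence after two filtering rounds, in either direction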;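 further: slope of fluorescence scaled to starting intensity during 10 to 20 s after thallium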
Target sequence (Q9H2X9 whole entry, looked up): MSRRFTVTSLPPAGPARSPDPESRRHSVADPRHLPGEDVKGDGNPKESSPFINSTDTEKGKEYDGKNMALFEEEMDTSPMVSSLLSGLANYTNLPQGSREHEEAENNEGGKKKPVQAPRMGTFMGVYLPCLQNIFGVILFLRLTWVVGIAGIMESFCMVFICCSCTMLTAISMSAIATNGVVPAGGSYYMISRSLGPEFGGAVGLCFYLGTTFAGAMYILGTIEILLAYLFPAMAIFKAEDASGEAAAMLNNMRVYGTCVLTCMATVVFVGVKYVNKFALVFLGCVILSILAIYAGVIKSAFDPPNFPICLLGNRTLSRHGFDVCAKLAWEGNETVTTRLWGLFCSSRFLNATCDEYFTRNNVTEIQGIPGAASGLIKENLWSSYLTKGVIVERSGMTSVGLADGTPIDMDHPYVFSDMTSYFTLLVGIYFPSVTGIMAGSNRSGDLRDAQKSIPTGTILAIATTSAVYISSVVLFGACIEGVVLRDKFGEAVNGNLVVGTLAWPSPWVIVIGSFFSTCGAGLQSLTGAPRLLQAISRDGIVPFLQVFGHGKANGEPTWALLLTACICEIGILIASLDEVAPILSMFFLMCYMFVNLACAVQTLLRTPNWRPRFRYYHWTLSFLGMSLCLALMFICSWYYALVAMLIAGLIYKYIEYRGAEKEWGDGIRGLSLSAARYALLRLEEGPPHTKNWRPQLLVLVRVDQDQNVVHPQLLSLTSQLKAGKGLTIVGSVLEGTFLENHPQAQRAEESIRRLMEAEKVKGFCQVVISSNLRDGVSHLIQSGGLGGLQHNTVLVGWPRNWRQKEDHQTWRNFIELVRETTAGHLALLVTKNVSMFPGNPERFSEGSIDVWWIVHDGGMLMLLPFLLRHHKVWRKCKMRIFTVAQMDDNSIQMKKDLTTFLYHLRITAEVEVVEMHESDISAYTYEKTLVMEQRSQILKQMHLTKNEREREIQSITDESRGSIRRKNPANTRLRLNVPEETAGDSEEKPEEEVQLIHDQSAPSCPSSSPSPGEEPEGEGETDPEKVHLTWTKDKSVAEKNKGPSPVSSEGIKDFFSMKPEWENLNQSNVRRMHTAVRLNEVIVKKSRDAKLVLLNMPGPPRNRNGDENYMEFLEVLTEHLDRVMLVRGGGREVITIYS
The depositor's hits bear a star; . = no result shown.

SMILES	bCat nuc transl	Pf gametocyte	MT stabilize HCS	WT yeast gro inh	Cl transport mod
Cc1ccc2nc(C)c3c(c2c1)SCC3	3	-9	.	.	-1.1
O=S(=O)(Nn1c(O)c(C=C2N=c3ccccc3=N2)sc1=S)c1ccccc1	1	-2	.	.	-1.7
COc1ccc(-c2cc(C(=O)c3c(N)n(C)c(=O)n(C)c3=O)c3ccccc3n2)cc1	2	4	.	.	0.0076
COc1cccc(C(=O)O[C@H]2[C@H](C)NS(=O)(=O)[C@H]3C[C@@H]4C=C[C@]23O4)c1	.	25	.	.	.
COc1cccc(/C=N/n2c(C)nc3ccccc32)c1OC	0	35	3	62*	-0.034
O=C(Nc1ccc(N2CCCC2)c(Cl)c1)c1ccc2c(c1)OCCO2	.	.	4	22	0.2
COc1ccc(-c2nn(-c3ccccc3)cc2/C=N/NC(N)=S)cc1OC	.	0	27*	-13	0.74
O=C1CC(c2cccc([N+](=O)[O-])c2)c2c(ccc3ccccc23)N1 (stereo unspecified)	-1	5	50*	-18	-0.17
Cc1c(Cc2ccccc2)sc(NC(=O)Cc2ccccc2)c1C(N)=O	.	7	2	.	0.005
Cc1cc(Nc2ccccc2)n(-c2nc3ccccc3[nH]2)n1	1	.	4	70	3.3*
O=C(Nc1ccc(OCC(F)(F)C(F)F)c(C(F)(F)F)c1)c1ccccc1O	1	.	3	75*	-0.27
Fc1ccc(N=C2NN=C(c3cc(F)ccc3F)CS2)cc1	-1	-6	7	80*	1
O=C(O)C(Cc1ccccc1)N1C(=O)/C(=C/c2cccc3ccccc23)SC1=S (stereo unspecified)	0	.	2	7	-7.2*
O=C(NC(=S)Nc1cccc(Cl)c1N1CCCCC1)c1ccco1	4	.	39*	9	6.7*
O=C1c2ccccc2-c2n[nH]c(=O)c3ccc(N4CCCCC4)c1c23	-1	16	3	63*	0.4
COc1cccc(NC(=O)C(=S)NC2CCCCC2)c1	3	10	2	59*	-0.21
Cc1cccc(C(=O)NC(=S)NNC(=O)COc2ccc(Cl)cc2)c1	4	5	3	64*	47*
CCn1c(SCc2nc3ccccc3s2)nnc1-c1ccccc1	.	.	2	14	0.21
COc1ccc(C(C)(C)C)cc1NC(=O)Nc1ccc2c(c1)OCO2	-2	-15	2	68*	0.25
CCOC(=O)CC(=O)CSc1nc(C)nc2c1oc1ccccc12	1	.	1	83*	-0.8
Cc1ccc2oc(=O)n(CCCOc3ccccc3C)c2c1	0	2	3	64*	0.02
Cc1ccc2nc(SC(C(=O)Nc3ccc(F)cc3)c3ccccc3)[nH]c2c1 (stereo unspecified)	-1	.	4	60*	0.71
Cc1ccc(C2=C/C(=C/c3cccs3)C(=O)O2)cc1	-1	-10	3	23	0.45
COc1ccc(C(=O)NCCn2ccc3ccccc32)c(OC)c1	-6	4	3	0	.
COc1ccccc1-n1cnc2cc(NCc3ccco3)ccc21	131*	-29	32*	30	-1.3
SMILES	bCat nuc transl	Pf gametocyte	MT stabilize HCS	WT yeast gro inh	Cl transport mod
CC[C@@H]1C/C=C\Cc2ccccc2[C@H](C(=O)C[C@@H](O)CC(C)=O)OC1=O	.	-2	.	.	.
Cc1[nH]c2ccccc2c1N=Nc1ccccc1F	0	-3	4	72*	1.4
Cc1c(C#N)c(NC(=O)CCl)n(Cc2ccc(F)cc2)c1C	-1	-4	6	-12	0.88
CC(C)(C)c1ccccc1NC(=S)NC1CCCCC1	-2	-9	2	66*	0.54
CS(=O)(=O)N(Cc1ccccc1)c1ccccc1C(=O)N1CCN(c2ccccc2)CC1	0	.	2	.	.
Cc1cc(C(=O)Nc2ccc3[nH]ccc3c2)no1	-5	-8	.	.	-0.27
O=C(Nc1ccc(Oc2ccc(NC(=O)Nc3ccccc3Cl)cc2)cc1)Nc1ccccc1Cl	-1	.	.	.	1.2
Cc1ccn2c(NC(=O)C(C)(C)Oc3ccc(Cl)cc3)c(-c3cccs3)nc2c1	-2	30	5	53	-1.9
Cc1ccsc1C1C(C#N)=C(N)N(N(C)C)C2=C1C(=O)CC(C)(C)C2 (stereo unspecified)	0	-3	4	-16	-1.1
CCOC(=O)c1c(NC(=O)CN2C(=O)NC(C)(c3ccc(Cl)cc3)C2=O)sc(C(=O)NC)c1C (stereo unspecified)	-1	18	6	-16	-0.089
O=C1NC(c2ccc3c(c2)OCO3)Nc2ccccc21 (stereo unspecified)	-1	14	22*	-6	.
CCOC(=O)C1C(=O)NC(c2ccccc2)=NC1c1ccc(Br)cc1 (stereo unspecified)	-3	-17	4	-7	-0.64
CC(C)(C)C1CCc2c(sc(NC(=O)CSc3ncn[nH]3)c2C#N)C1 (stereo unspecified)	0	.	9	93*	0.44
Cc1cc(N2CCN(c3ccccc3)CC2)nc(-n2nc(C)cc2C)n1	-1	-15	9	72*	.
COc1ccc2nc(C)cc(Sc3nc4ccccc4s3)c2c1	-1	.	.	.	-0.46
CC(=O)NN1C(=O)c2ccccc2NC1c1ccoc1 (stereo unspecified)	2	-7	1	8	0.19
Cc1ccc(CSC2=Nc3sccc3C3=NC(=O)CN23)cc1	-1	11	1	0	0.3
O=[N+]([O-])c1ccc(O)c(C=Nc2ccc3nc(-c4ccccc4)[nH]c3c2)c1	3	5	1	-19	0.4
COc1ccc(CN(C)CC(=O)NC(=O)NCc2ccccc2)cc1OC	0	15	2	-5	5*
Cc1ccccc1OC1C(=O)N(Cc2ccc3c(c2)OCO3)C1c1sccc1C (stereo unspecified)	-1	15	2	20	.
CCCCCCC1CCC(c2nc(-c3ccncc3)no2)CC1 (stereo unspecified)	.	12	1	79*	0.0078
CC1(C)CC(=O)C2=C(C1)Nc1ccccc1S2	1	0	.	.	0.53
COc1ccc(N(CC(=O)Nc2ccc(OC)cc2OC)S(=O)(=O)c2ccccc2)cc1	0	-24	8.3*	5	-1.8
COc1ccc(NC(=O)CCC(=O)c2ccc(F)cc2)cc1	.	14	.	.	.
CCOC(=O)c1c(NC(=S)NCCc2ccccc2)sc2c1CC(C(C)C)OC2 (stereo unspecified)	-3	.	5	3	8.9*
Cc1nc(-c2ccccc2)sc1-c1nc(-c2ccncc2)ncc1S(=O)(=O)c1ccccc1	-3	3	8	78*	.
O=C(Nc1cccc(-c2nnc(-c3ccco3)o2)c1)c1ccccc1	-2	7	1	14	-1.1
COc1ccc(CCNS(=O)(=O)c2ccc(OC)cc2)cc1	0	.	6	74*	-0.21
O=C(Nc1nnc(C2CC2)s1)c1cc(-c2ccccc2)nn1-c1ccccc1	.	-10	3	70*	0.3
Cc1ccc(NC(=S)Nc2cccc3cnccc23)c(C)c1	2	.	3	69*	0.12
